Our source for the zone of inhibition values is ChEMBL document CHEMBL1275303, “Synthesis and antimicrobial activity of 2-substituted [4-(1,3,4-oxadiazol-2-yl methyl)] phthalazin-1(2H)-one derivatives” (2010).

For assay [1], the system named is Chrysosporium keratinophilum. Nature of the assay: Antimicrobial activity against Chrysosporium keratinophilum at 100 ug/mL after 72 hrs by well plate method. Conditions: read-out: IZ. The format is functional. The method, boiled down: (§1)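 Antifungal well-plate assay on Sabouraud dextrose agar using a 72 h old broth culture of the fungal strain. Wells were filled with compound dissolved in DMSO (100 or 50), and the zone of inhibition around each well was measured. […] served as reference.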

Assay [2] concerns Escherichia coli. Nature of the assay: Antimicrobial activity against Escherichia coli at 50 ug/mL after 24 hrs by well plate method. The format is functional. Conditions: read-out: IZ. The method, boiled down:
(§2)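 Agar well diffusion in nutrient agar. About 1 cm³ of a 24 h broth culture was placed in sterile dishes, and molten agar at 45 °C was poured over it and set. 6 mm wells were bored and filled with compound in DMSO (100 or 50). Plates were incubated 24 h at 37 °C, and the inhibition zone was read in mm. Duplicate runs, with standard deviation; amoxicillin as reference.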

For assay [3], the system named is Staphylococcus aureus. The assay can be described thus: Antimicrobial activity against Staphylococcus aureus at 100 ug/mL after 24 hrs by well plate method. It counts as functional. The conditions noted are these: read-out: IZ. The procedure, abridged:
as §2

Assay [4] relates to Chrysosporium keratinophilum. Nature of the assay: Antimicrobial activity against Chrysosporium keratinophilum at 50 ug/mL after 72 hrs by well plate method. The format is functional. The conditions noted are these: read-out: IZ. The method, boiled down: as §1
For assay [5], the system named is Candida albicans. Nature of the assay: Antimicrobial activity against Candida albicans at 100 ug/mL after 72 hrs by well plate method. The format is functional. The conditions noted are these: read-out: IZ. The procedure, abridged:
as §1

For assay [6], the system named is Candida albicans. The assay can be described thus: Antimicrobial activity against Candida albicans at 50 ug/mL after 72 hrs by well plate method. The format is functional. Conditions: read-out: IZ. The procedure, abridged:
as §1

For assay [7], the system named is Nannizzia gypsea. The assay can be described thus: Antimicrobial activity against Microsporum gypseum at 100 ug/mL after 72 hrs by well plate method. The format is functional. The conditions noted are these: read-out: IZ. The method, boiled down: as §1
The subject of assay [8] is Nannizzia gypsea. The assay can be described thus: Antimicrobial activity against Microsporum gypseum at 50 ug/mL after 72 hrs by well plate method. It counts as functional. Conditions: read-out: IZ. The method, boiled down:
as §1

Assay [9] relates to Aspergillus flavus. The assay can be described thus: Antimicrobial activity against Aspergillus flavus at 100 ug/mL after 72 hrs by well plate method. Conditions: read-out: IZ. The format is functional.
Assay [10] deals with Aspergillus flavus. Nature of the assay: Antimicrobial activity against Aspergillus flavus at 50 ug/mL after 72 hrs by well plate method. It counts as functional. The conditions noted are these: read-out: IZ.
In assay [11] the test system is Staphylococcus aureus. Nature of the assay: Antimicrobial activity against Staphylococcus aureus at 50 ug/mL after 24 hrs by well plate method. The format is functional. The conditions noted are these: read-out: IZ. The method, boiled down: as §2
The test system of assay [12] is Bacillus subtilis. Nature of the assay: Antimicrobial activity against Bacillus subtilis at 100 ug/mL after 24 hrs by well plate method. It counts as functional. Conditions: read-out: IZ. The procedure, abridged: as §2
Assay [13] has as its system Bacillus subtilis. The assay can be described thus: Antimicrobial activity against Bacillus subtilis at 50 ug/mL after 24 hrs by well plate method. The format is functional. The conditions noted are these: read-out: IZ. The procedure, abridged: as §2
The subject of assay [14] is Salmonella typhi. Nature of the assay: Antimicrobial activity against Salmonella typhi at 50 ug/mL after 24 hrs by well plate method. The conditions noted are these: Salmonella enterica, read-out: IZ. The format is functional, Salmonella enterica subsp. enterica serovar Typhi. The method, boiled down: (§3)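 Agar well diffusion in nutrient agar: about 1 cm³ of a 24 h broth culture placed in a sterile dish, molten agar at 45 °C poured over it and allowed to set. 6 mm holes cut with a sterile cork borer and filled with compound solution in DMSO. Incubated 24 h at 37 °C; inhibition zone diameter read in mm. Run in duplicate, standard deviation calculated.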

In assay [15] the test system is Salmonella typhi. The assay can be described thus: Antimicrobial activity against Salmonella typhi at 100 ug/mL after 24 hrs by well plate method. The format is functional, Salmonella enterica subsp. enterica serovar Typhi. Conditions: Salmonella enterica, read-out: IZ. The method, boiled down:
as §3

Assay [16] concerns Escherichia coli. Nature of the assay: Antimicrobial activity against Escherichia coli at 100 ug/mL after 24 hrs by well plate method. It counts as functional. The conditions noted are these: read-out: IZ. The procedure, abridged:
as §2

Take `Cc1nnc(Cc2nn(Cc3ccc(Cl)nc3)c(=O)c3ccccc23)o1`: the zone of inhibition at 100 µg/mL in assay [1] came out at 0 mm; in assay [3] it was 1.5 mm; in assay [5] it was 3.5 mm; in assay [7], 2 mm; in assay [9], 5 mm; in assay [12], 0 mm. The figures for the zone of inhibition at 100 µg/mL in assay [15] and in assay [16] were 2.5 mm and 3.5 mm, respectively. For the same molecule, the zone of inhibition at 50 µg/mL in [2] stood at 1.5 mm; in [4] it was 0 mm; in [6] it was 1 mm; in [8] it was 0 mm; in assay [10], 1 mm; in assay [11], 0 mm. Moreover, the zone of inhibition at 50 µg/mL is 0 mm in [13] and 1 mm in assay [14].

As for `O=c1c2ccccc2c(Cc2nnc(C(F)(F)F)o2)nn1Cc1ccc(Cl)nc1`, the zone of inhibition at 100 µg/mL came out at 4.5 mm in [1]; 6 mm in assay [3]; 4.5 mm in assay [5]; 5 mm in assay [7]; 2.5 mm in [9]; 2 mm in assay [12]. The figures for the zone of inhibition at 100 µg/mL in assay [15] and in assay [16] were 7 mm and 8 mm, respectively. Besides, the zone of inhibition at 50 µg/mL turned out to be 6 mm in [2]; 1 mm in [4]; 1.5 mm in [6]; 3 mm in assay [8]; 0 mm in [10]; 3.5 mm in assay [11]. Besides, the zone of inhibition at 50 µg/mL in assay [13] came out at 0 mm; in [14], 4 mm.

Take `O=c1c2ccccc2c(Cc2nnc(C3CC3)o2)nn1Cc1ccc(Cl)nc1`: the zone of inhibition at 100 µg/mL in assay [1] was found to be 2.5 mm; in assay [3] it was 4.5 mm; in [5] it was 8.5 mm; in assay [7] it was 7.5 mm; in [9], 5 mm; in assay [12], 6.5 mm. In addition, the zone of inhibition at 100 µg/mL in assay [15] is 6 mm; in assay [16], 11.5 mm. Moreover, the zone of inhibition at 50 µg/mL amounted to 7 mm in assay [2]; 0.5 mm in assay [4]; 5.5 mm in [6]; 4.5 mm in assay [8]; 2.5 mm in [10]; 1 mm in assay [11]. The values for the zone of inhibition at 50 µg/mL in assay [13] and in [14] were 4 mm and 3 mm, respectively.

Regarding `O=c1c2ccccc2c(Cc2nnc(-c3ccc(F)cc3)o2)nn1Cc1ccc(Cl)nc1`, the zone of inhibition at 100 µg/mL in assay [1] turned out to be 1.5 mm; in [3], 6 mm; in assay [5], 4.5 mm; in [7] it was 6.5 mm; in assay [9], 4 mm; in assay [12], 5 mm. In addition, the zone of inhibition at 100 µg/mL in [15] turned out to be 7.5 mm; in assay [16], 10 mm. Also, the zone of inhibition at 50 µg/mL in [2] amounted to 8 mm; in assay [4], 0 mm; in [6] it was 2.5 mm; in [8] it was 4 mm; in [10], 2 mm; in assay [11], 4 mm. In addition, the zone of inhibition at 50 µg/mL in [13] and in assay [14] was 3 mm in each case.

Consider `O=c1c2ccccc2c(Cc2nnc(-c3ccc(Cl)cc3)o2)nn1Cc1ccc(Cl)nc1`, for which the zone of inhibition at 100 µg/mL worked out at 3 mm in assay [1]; 4.5 mm in assay [3]; 5.5 mm in assay [5]; 4 mm in [7]; 5 mm in assay [9]; 7 mm in [12]. Moreover, the zone of inhibition at 100 µg/mL in assay [15] is 7.5 mm; in assay [16], 8 mm. In addition, the zone of inhibition at 50 µg/mL turned out to be 5 mm in assay [2]; 1 mm in assay [4]; 3 mm in assay [6]; 1 mm in [8]; 2.5 mm in assay [10]; 1 mm in [11]. In addition, the zone of inhibition at 50 µg/mL in assay [13] came out at 3.5 mm; in [14], 4 mm.

As for `Cc1ccccc1-c1nnc(Cc2nn(Cc3ccc(Cl)nc3)c(=O)c3ccccc23)o1`, the zone of inhibition at 100 µg/mL in assay [1] was 1.5 mm; in [3], 6.5 mm; in [5], 3 mm; in [7] it was 3 mm; in assay [9] it was 4 mm; in assay [12] it was 2.5 mm. Besides, the zone of inhibition at 100 µg/mL in [15] was 3 mm; in [16], 7 mm. Also, the zone of inhibition at 50 µg/mL in assay [2] was determined as 4.5 mm; in [4] it was 0 mm; in [6], 0 mm; in assay [8] it was 1 mm; in assay [10], 1 mm; in assay [11], 4.5 mm. Moreover, the values for the zone of inhibition at 50 µg/mL in assay [13] and in assay [14] were 0 mm and 1 mm, respectively.

Turning to `O=c1c2ccccc2c(Cc2nnc(-c3ccsc3)o2)nn1Cc1ccc(Cl)nc1`, the zone of inhibition at 100 µg/mL in assay [1] amounted to 10.5 mm; in assay [3], 11.5 mm; in assay [5], 7.5 mm; in assay [7] it was 11 mm; in assay [9], 7.5 mm; in assay [12] it was 6 mm. Moreover, the zone of inhibition at 100 µg/mL in assay [15] and in [16] was 15.5 mm throughout. The zone of inhibition at 50 µg/mL in assay [2] was determined as 10 mm; in assay [4] it was 6.5 mm; in assay [6], 5.5 mm; in [8], 6.5 mm; in assay [10], 4 mm; in assay [11], 7 mm. Further, the zone of inhibition at 50 µg/mL in [13] is 4 mm; in [14] it was 10 mm.

Consider `O=c1c2ccccc2c(Cc2nnc(-c3ccc(Cl)nc3)o2)nn1Cc1ccc(Cl)nc1`, for which the zone of inhibition at 100 µg/mL worked out at 6.5 mm in assay [1]; 10.5 mm in assay [3]; 11.5 mm in assay [5]; 7 mm in assay [7]; 6.5 mm in assay [9]; 8 mm in [12]. The values for the zone of inhibition at 100 µg/mL in assay [15] and in [16] were 6.5 mm and 12.5 mm, respectively. Further, the zone of inhibition at 50 µg/mL is 7.5 mm in [2]; 4.5 mm in assay [4]; 8.5 mm in assay [6]; 4 mm in assay [8]; 3.5 mm in assay [10]; 7.5 mm in assay [11]. Further, the zone of inhibition at 50 µg/mL in [13] came out at 5.5 mm; in assay [14], 2.5 mm.

As for `Cc1nnc(Cc2nn(Cc3cnc(Cl)s3)c(=O)c3ccccc23)o1`, the zone of inhibition at 100 µg/mL came to 2.5 mm in [1]; 1 mm in [3]; 2.5 mm in [5]; 3.5 mm in assay [7]; 3 mm in assay [9]; 3 mm in [12]. Also, the zone of inhibition at 100 µg/mL in [15] was 4.5 mm; in assay [16] it was 5.5 mm. Also, the zone of inhibition at 50 µg/mL in assay [2] was 2.5 mm; in [4], 0 mm; in [6], 1 mm; in [8] it was 0 mm; in [10] it was 1 mm; in assay [11], 0 mm. Moreover, the zone of inhibition at 50 µg/mL in assay [13] worked out at 1 mm; in assay [14], 2.5 mm.

In the case of `CC1(C)S[C@@H]2[C@H](NC(=O)[C@H](N)c3ccc(O)cc3)C(=O)N2[C@H]1C(=O)O` [AMOXICILLIN], the zone of inhibition at 50 µg/mL in assay [2] stood at 15 mm; in [11], 12.5 mm; in [13], 10.5 mm; in assay [14] it was 12 mm. For the same molecule, the zone of inhibition at 100 µg/mL worked out at 16.5 mm in assay [3], 14.5 mm in assay [12], 20.5 mm in [15] and 18.5 mm in assay [16].

With `Cc1ncc([N+](=O)[O-])n1CCO` [METRONIDAZOLE], the zone of inhibition at 100 µg/mL is 14 mm in assay [1], 19.5 mm in assay [5], 17 mm in assay [7] and 17.5 mm in [9]. Also, the zone of inhibition at 50 µg/mL stood at 11 mm in assay [4], 15 mm in assay [6], 14 mm in assay [8] and 13.5 mm in assay [10].
